SKN-1 block – C. elegans SKN-1 inhibition; C. elegans VP596 Pgst-4::GFP/RFP ratio, acrylamide-induced, 24 h; inhibition, % at 21.8 µM; 360,000 tested, 0.49% active; AID 624304;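 active = interference check ratio from 0.5 to 1.5 plus GFP to RFP signal ratio inhibition reaching or exceeding a fixed threshold, cut at about 30% in these data, passing the limit was not always enough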
MT1-MMP act inh – inhibitors of human MT1-MMP activation. P50281. HT1080 RFP-PRO-GFP cells, GFP/RFP ratio fluorescence, overnight; percent of plate control window, DMSO zero. GFP/RFP ratio change, % at 20 µM. 360,000 tested, 0.061% active;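 active = GFP/RFP ratio change of at least 30% with cell ATP level not reduced by more than half and red fluorescence within 50% of control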
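Assay system: HT1080 cells carrying an RFP-PRO-GFP reporter | Dosing: Single dose of 20 µM compound, 1% DMSO final | Incubation: Cells overnight before dosing, compound overnight, 37 °C, 5% CO2 | Evaluation: GFP/RFP fluorescence ratio | Control set: DMSO and RFP-L50D-GFP cell wells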
PABP polyA inh – blocks human PABP binding to poly(A) RNA | P11940 | fluorescence polarization | calls only at 35 µM | 290,000 tested, 1% active | AID 2014;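 note: calls also rest on retests at 20 µM and on dose response follow-up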
Target sequence (P11940 whole entry, looked up): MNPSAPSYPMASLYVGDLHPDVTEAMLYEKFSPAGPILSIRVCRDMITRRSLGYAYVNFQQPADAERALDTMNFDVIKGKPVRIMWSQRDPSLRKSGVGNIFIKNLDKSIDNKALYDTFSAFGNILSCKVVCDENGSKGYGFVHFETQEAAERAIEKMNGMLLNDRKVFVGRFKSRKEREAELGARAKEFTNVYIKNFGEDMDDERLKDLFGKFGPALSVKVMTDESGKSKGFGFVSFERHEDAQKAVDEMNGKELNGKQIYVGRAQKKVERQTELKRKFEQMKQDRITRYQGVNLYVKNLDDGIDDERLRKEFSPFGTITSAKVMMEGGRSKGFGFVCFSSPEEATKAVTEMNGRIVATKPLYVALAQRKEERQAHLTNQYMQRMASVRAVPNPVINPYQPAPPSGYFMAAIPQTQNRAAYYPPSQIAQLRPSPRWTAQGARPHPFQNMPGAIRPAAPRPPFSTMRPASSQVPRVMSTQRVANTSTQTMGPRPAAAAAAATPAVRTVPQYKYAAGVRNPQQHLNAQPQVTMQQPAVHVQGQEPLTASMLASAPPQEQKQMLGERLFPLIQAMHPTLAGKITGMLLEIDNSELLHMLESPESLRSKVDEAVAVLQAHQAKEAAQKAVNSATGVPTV
eIF4H inh – inhibitors of RNA binding by human eIF4H | Q15056 | eIF4H fluorescence polarization binding assay | inhibition, % at 35 µM | 290,000 tested, 0.94% active;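 note: calls also rest on retests at 20 µM and on dose response follow-up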
PABP1 MLLE inh – blocks PAM2 peptide binding to the PABP1 MLLE domain; inhibition, % at 20 µM; AID 588489; GST-MLLE / FITC-PAM2 fluorescence polarization; 360,000 tested, 0.36% active; P11940; in the data active = inhibition above about 35%, passing the limit was not always enough;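 note: plate controls were DMSO wells with GST-MLLE for no effect and wells lacking GST-MLLE protein for full effect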
An asterisk follows results filed as active; i = inactive; ? = inconclusive; · = no result given; + = active, no number. Most compounds without a hit are left out; they make up all but 1.8% or so of the library. Unless noted, the rule behind the calls is not given here.

SMILES	SKN-1 block	MT1-MMP act inh	PABP polyA inh	eIF4H inh	PABP1 MLLE inh
CN1C(=O)C2(c3ccccc31)C1CCCC=C1C(C#N)=C(N)C2(C#N)C#N (stereo unspecified)	5	-18	+	44*	-8
CC(=O)c1c(C)[nH]c(C(=O)COC(=O)c2ccc3c(=O)n4c(nc3c2)CCC4)c1C	5	3	i	2	8
COc1ccc(C(C)N2CC34C=CC(O3)C(C(=O)O)C4C2=O)cc1 (stereo unspecified)	-7	-2	i	-4	17
CCCOc1cccc(-c2nn(-c3ccccc3)cc2/C=C(\C#N)C(=O)NCCCn2ccnc2)c1	8	-17	+	?	-49
Cc1ccccc1-n1c(SCC(=O)Nc2ccccc2)nc2nc3c(cc2c1=O)CCCC3	-1	-2	i	+	-17
O=C(CN1c2cccc3cccc(c23)S1(=O)=O)NCc1ccccc1Cl	7	0	·	·	-13
COc1ccccc1N1CCN(C(=O)CCc2nnc3ccc(N4CCC(C)CC4)nn23)CC1	-19	7	i	-3	0
Cc1ccc(-n2c(C)cc(C(=O)CN3CCOCC3)c2C)cc1	20	0	i	-6	7
Oc1ccc(N=Cc2ccc(O)c(O)c2)cc1	2	16	+	106*	4
Cc1ccnc(SCc2cc(=O)c(OC(=O)c3cccs3)co2)n1	-6	7	i	-4	26
O=C(COC(=O)c1cccc(F)c1)NC(=O)NC1CCCC1	15	1	·	·	-6
Cc1nc(C(F)(F)F)ccc1C(=O)N1CCCC(C(=O)O)CC1 (stereo unspecified)	-12	-4	·	·	-8
Cc1ccccc1-n1c2nc(=O)n(C)c(=O)c-2cc2ccccc21	-6	-3	+	83	-41
COC(=O)c1c(-c2ccccc2)noc1-c1ccccc1	45*	-3	·	·	9
Cc1ccc(-c2nc3cc(Cl)ccc3o2)cc1	8	-8	i	-7	4
CCN(CC(=O)Nc1ccc(NC(C)=O)cc1)C(=O)c1ccc(N2C(=O)c3ccccc3C2=O)cc1	-3	-2	·	·	5
CN(C(=O)COC(=O)c1c2c(nc3ccccc13)CCCC2)c1c(N)n(Cc2ccccc2)c(=O)[nH]c1=O	12	-4	·	·	-7
CCOC(=O)C1=C(O)/C(=C/c2ccc(-c3ccccc3C(=O)O)o2)SC1=Nc1ccc(OC)cc1	-30	-27	+	78*	-75
Cc1onc(-c2ccccc2)c1C(=O)NC(=S)NNC(=O)c1ccncc1	1	9	i	12	42*
CC(=O)C1=C(O)C(=O)N(C)C1c1ccccc1[N+](=O)[O-] (stereo unspecified)	-10	-4	i	-17	39*
Cc1ccc(/C=N/NC(=O)c2cc3c(ccc4ccccc43)o2)o1	-4	-3	i	-6	-1
Cc1ccc(-n2c(C)nc3oc4ccccc4c(=O)c3c2=O)cc1	10	-11	+	40*	-32
O=C(CSc1c2c(nc3ccccc13)CCCC2)NCc1ccco1	-4	2	i	6	23
Fc1c(F)c(F)c(/C=N/NC(=S)Nc2cccnc2)c(F)c1F	6	-1	i	-1	40*
Cc1cccc(N2CCN(C(=O)NC3CCCCC3)CC2C)c1 (stereo unspecified)	8	0	i	-6	-18
SMILES	SKN-1 block	MT1-MMP act inh	PABP polyA inh	eIF4H inh	PABP1 MLLE inh
COc1ccc([N+](=O)[O-])cc1NC(=O)CS(=O)(=O)c1ccc(C)cc1	12	1	i	2	-2
CCOc1ccc(N/C=C/C(=O)c2ccc(OC)cc2)c([N+](=O)[O-])c1	30	6	i	13	49*
Cc1ccc(N2CCN(S(=O)(=O)c3ccc4oc(=O)ccc4c3)CC2)c(C)c1	43*	3	i	0	-6
O=C(O)CC(SCC(=O)Nc1ccccc1)C(=O)O (stereo unspecified)	-10	1	i	0	0
COc1ccc(C(CC(=O)NCc2ccccc2)Sc2n[nH]c(-c3ccc(Cl)cc3)n2)cc1 (stereo unspecified)	1	-4	i	4	-40
CCOC(=O)c1cc(-c2ccco2)nc2c1c(C)nn2-c1ccccc1	40*	4	i	36	-2
N=C1/C(=C/c2ccco2)C(=O)N=C2SC(CC(=O)N3CCCC3)=NN12	-5	1	+	79*	-4
O=[N+]([O-])c1ccc(/C=[N+](\[O-])[C@@H]2CCCC[C@@H]2/[N+]([O-])=C/c2ccc([N+](=O)[O-])o2)o1	-12	5	+	81*	5
c1ccc(-c2nc(-c3ccccn3)nc(-c3ccccn3)n2)nc1	-16	7	i	4	17
Cc1ccc(-c2csc3ncnc(OCC(=O)NC(=O)NCc4ccco4)c23)cc1	0	·	i	21*	2
c1ccc(-c2nc3cccnc3nc2-c2ccccc2)cc1	2	0	·	·	2
Cc1ccc(SCC(=O)c2ccc(CC(=O)O)s2)cc1	-12	-4	i	74*	23
CC1CCCCN1CCNC(=O)c1ccc2c(c1)N(Cc1ccccc1F)C(=O)c1ccccc1S2=O (stereo unspecified)	-1	-1	i	5	-3
O=C(NNC(=O)C1[C@H]2CCCC[C@@H]12)c1ccc(=O)oc1 (stereo partly specified)	4	-7	+	?	-21
Cc1c(OC(C)C(=O)NC(Cc2c[nH]c3ccc(O)cc23)C(=O)O)ccc2c1oc(=O)c1ccccc12 (stereo unspecified)	4	5	+	81*	7
COc1ccc(CN(C)C(=O)c2sccc2-c2ccccc2)c(OC)c1	2	2	i	-7	4
CCc1c(C)sc(NC(=O)c2ccco2)c1C(=O)N1CCOCC1	-4	1	i	14	40*
Cc1c(C(=O)OCCOC(C)C)[nH]c2c1C(=O)CC(c1ccco1)C2 (stereo unspecified)	16	16	i	59*	-4
C/C(CC(=O)Nc1cc(C)ccn1)=N\NC(=O)c1ccc(C)cc1	2	7	i	-1	1
O=C1C(=Cc2cccc(Cl)c2)CCc2ccccc21	29	6	·	·	-7
Cc1noc(C)c1NC(=O)N(C)C[C@H]1Oc2c(NS(=O)(=O)c3cn(C)cn3)cccc2C(=O)N([C@H](C)CO)C[C@@H]1C	0	1	·	·	-12
CC1=C(C(=O)O)N2C(=O)C(NC(=O)c3ccn(C)n3)C2SC1 (stereo unspecified)	12	-2	i	0	49*
CCNC(=O)C1(C)CCCN1C(=O)c1ccc(C#N)cc1 (stereo unspecified)	63*	2	·	·	-1
NC(=O)c1c(NC(=O)Cn2nc(C(=O)O)c3ccccc3c2=O)sc2c1CCC2	-1	2	+	?	-1
COc1ccc(-c2csc(N(CC(C)C)C(=O)c3ccco3)n2)cc1	-6	0	i	-8	24
O=S(=O)(c1ccc(F)cc1)n1ccc(-c2cccc(OCc3c(F)cccc3Cl)c2)n1	42*	-6	i	1	-4
O=C(NNC(=S)Nc1ccc(F)cc1F)c1ccco1	8	1	i	2	-10
COc1cc([C@@H]2C[C@H]3CN(c4ccccc4)C(=O)[C@]34CCCN24)cc(OC)c1OC	12	-6	i	58	-18
